The term MIC denotes the least concentration at which growth counts as inhibited.

From ChEMBL document CHEMBL2407080, “Synthesis and antifungal activities of cyclic octa-lipopeptide burkholdine analogues” (2013) come the findings set out here.

Format in all cases: functional
For experiment [1], the system named is Saccharomyces cerevisiae. Briefly: Antifungal activity against Saccharomyces cerevisiae X2180-1A after 24 hrs by two-fold serial dilution method. The essentials:
(§1)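 Broth twofold serial dilution MIC. Organisms were pre-grown 2 days in YPD broth, and the assay was run in YPD. Compound started at […] in medium with 0.1% DMSO, then serially diluted twofold. Each well was inoculated with about 5.0 × 10³ cells and incubated 24 h at 30 °C. MIC is the lowest concentration with no visible growth.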

The nature of experiment [2]: Antifungal activity against Candida viswanathii NBRC10321 after 24 hrs by two-fold serial dilution method. A digest of the protocol:
as §1

In experiment [3] the test system is Aspergillus oryzae. In words: Antifungal activity against Aspergillus oryzae 1-Murasaki-1 after 24 hrs by two-fold serial dilution method. Conditions: 1-Murasaki-1, 24 h. A digest of the protocol: as §1

In brackets after ≈: the same amount, converted by molar mass.

In experiment [1], `C[C@@H]1[C@H](O)[C@@H](C)/C=C/C=C/C=C/C=C/C=C/C=C/C=C/[C@H](O[C@@H]2O[C@H](C)[C@@H](O)[C@H](N)[C@@H]2O)C[C@@H]2O[C@](O)(C[C@@H](O)C[C@@H](O)[C@H](O)CC[C@@H](O)C[C@@H](O)CC(=O)O[C@H]1C)C[C@H](O)[C@H]2C(=O)O` [AMPHOTERICIN B] came in with an MIC of 0.8 µg/mL (≈ 0.866 µM).
As to `CCCCCCCCCCCCNC(=O)[C@H]1CC(=O)N[C@@H](CO)C(=O)N[C@H](Cc2ccc(O)cc2)C(=O)N[C@H](CC(N)=O)C(=O)NCC(=O)N[C@@H](CC(N)=O)C(=O)N[C@@H](CO)C(=O)N[C@@H](CC(N)=O)C(=O)N1`, the MIC in experiment [2] is greater than 800 µg/mL; in experiment [3], 100 µg/mL (≈ 98.1 µM); in experiment [1], 50 µg/mL (≈ 49.1 µM).
For the compound `NC(=O)C[C@@H]1NC(=O)CNC(=O)[C@H](CC(N)=O)NC(=O)[C@H](Cc2ccc(O)cc2)NC(=O)[C@H](CO)NC(=O)CCNC(=O)[C@H](CC(N)=O)NC(=O)[C@H](CO)NC1=O`, the MIC in experiment [2] was 800 µg/mL (≈ 990 µM); in experiment [3], greater than 800 µg/mL; in experiment [1], greater than 800 µg/mL.
For the compound `CCCCCCCCCCCCNC(=O)[C@@H]1CC(=O)N[C@H](CO)C(=O)N[C@@H](Cc2ccc(O)cc2)C(=O)N[C@H](CC(N)=O)C(=O)NCC(=O)N[C@@H](CC(N)=O)C(=O)N[C@@H](CO)C(=O)N[C@@H](CC(N)=O)C(=O)N1`, the MIC in experiment [2] is 400 µg/mL (≈ 392 µM); in experiment [3] it was 100 µg/mL (≈ 98.1 µM); in experiment [1], 50 µg/mL (≈ 49.1 µM).
As for `CCCCCCCCCCCCNC(=O)[C@H]1CC(=O)N[C@H](CO)C(=O)N[C@@H](Cc2ccc(O)cc2)C(=O)N[C@H](CC(N)=O)C(=O)NCC(=O)N[C@@H](CC(N)=O)C(=O)N[C@@H](CO)C(=O)N[C@@H](CC(N)=O)C(=O)N1`, the MIC in experiment [2] was greater than 800 µg/mL; in experiment [3], 400 µg/mL (≈ 392 µM); in experiment [1], 400 µg/mL (≈ 392 µM).
On to `NC(=O)C[C@@H]1NC(=O)CNC(=O)[C@@H](CC(N)=O)NC(=O)[C@H](Cc2ccc(O)cc2)NC(=O)[C@@H](CO)NC(=O)CCNC(=O)[C@H](CC(N)=O)NC(=O)[C@H](CO)NC1=O`, for which the MIC was greater than 800 µg/mL in experiment [2], greater than 800 µg/mL in experiment [3] and 800 µg/mL (≈ 990 µM) in experiment [1].
Regarding `CCCCCCCCCCCCNC(=O)[C@@H]1CC(=O)N[C@H](CO)C(=O)N[C@@H](Cc2ccc(O)cc2)C(=O)N[C@@H](CC(N)=O)C(=O)NCC(=O)N[C@@H](CC(N)=O)C(=O)N[C@@H](CO)C(=O)N[C@@H](CC(N)=O)C(=O)N1`, the MIC was greater than 800 µg/mL in experiment [2], greater than 800 µg/mL in experiment [3] and 400 µg/mL (≈ 392 µM) in experiment [1].
Regarding `CCCCCCCCCCCCNC(=O)[C@@H]1CC(=O)N[C@@H](CO)C(=O)N[C@H](Cc2ccc(O)cc2)C(=O)N[C@@H](CC(N)=O)C(=O)NCC(=O)N[C@@H](CC(N)=O)C(=O)N[C@@H](CO)C(=O)N[C@@H](CC(N)=O)C(=O)N1`, the results for the MIC in experiment [2], in experiment [3] and in experiment [1] were 800 µg/mL (≈ 785 µM), 400 µg/mL (≈ 392 µM) and greater than 800 µg/mL, respectively.
For `CCCCCCCCCCCCNC(=O)[C@H]1CC(=O)N[C@@H](CO)C(=O)N[C@H](Cc2ccc(O)cc2)C(=O)N[C@@H](CC(N)=O)C(=O)NCC(=O)N[C@@H](CC(N)=O)C(=O)N[C@@H](CO)C(=O)N[C@@H](CC(N)=O)C(=O)N1`, the MIC in experiment [2] is greater than 800 µg/mL; in experiment [3], greater than 800 µg/mL; in experiment [1], 800 µg/mL (≈ 785 µM).
As to `CCCCCCCCCCCCNC(=O)[C@@H]1CC(=O)N[C@H](CO)C(=O)N[C@H](Cc2ccc(O)cc2)C(=O)N[C@@H](CC(N)=O)C(=O)NCC(=O)N[C@@H](CC(N)=O)C(=O)N[C@@H](CO)C(=O)N[C@@H](CC(N)=O)C(=O)N1`, the results for the MIC in experiment [2], in experiment [3] and in experiment [1] were greater than 800 µg/mL, 800 µg/mL (≈ 785 µM) and greater than 800 µg/mL, respectively.
Turning to `CCCCCCCCCCCCNC(=O)[C@H]1CC(=O)N[C@H](CO)C(=O)N[C@H](Cc2ccc(O)cc2)C(=O)N[C@@H](CC(N)=O)C(=O)NCC(=O)N[C@@H](CC(N)=O)C(=O)N[C@@H](CO)C(=O)N[C@@H](CC(N)=O)C(=O)N1`, the minimal inhibitory concentration (MIC) was greater than 800 µg/mL in experiment [2], 800 µg/mL (≈ 785 µM) in experiment [3] and 800 µg/mL (≈ 785 µM) in experiment [1].
For the compound `CCCCCCCCCCCCNC(=O)[C@H]1CC(=O)N[C@@H](CO)C(=O)N[C@@H](Cc2ccc(O)cc2)C(=O)N[C@H](CC(N)=O)C(=O)NCC(=O)N[C@@H](CC(N)=O)C(=O)N[C@@H](CO)C(=O)N[C@@H](CC(N)=O)C(=O)N1`, the MIC in experiment [2] is greater than 800 µg/mL; in experiment [3] it was 800 µg/mL (≈ 785 µM); in experiment [1] it was 800 µg/mL (≈ 785 µM).
For `CCCCCCCCCCCCNC(=O)[C@@H]1CC(=O)N[C@@H](CO)C(=O)N[C@H](Cc2ccc(O)cc2)C(=O)N[C@H](CC(N)=O)C(=O)NCC(=O)N[C@@H](CC(N)=O)C(=O)N[C@@H](CO)C(=O)N[C@@H](CC(N)=O)C(=O)N1`, the MIC in experiment [2] is greater than 800 µg/mL; in experiment [3], 400 µg/mL (≈ 392 µM); in experiment [1], 800 µg/mL (≈ 785 µM).
Consider `CCCCCCCCCCCCNC(=O)[C@@H]1CC(=O)N[C@@H](CO)C(=O)N[C@@H](Cc2ccc(O)cc2)C(=O)N[C@@H](CC(N)=O)C(=O)NCC(=O)N[C@@H](CC(N)=O)C(=O)N[C@@H](CO)C(=O)N[C@@H](CC(N)=O)C(=O)N1`, for which the MIC was greater than 800 µg/mL in experiment [2], 200 µg/mL (≈ 196 µM) in experiment [3] and 800 µg/mL (≈ 785 µM) in experiment [1].
As for `CCCCCCCCCCCCNC(=O)[C@H]1CC(=O)N[C@H](CO)C(=O)N[C@@H](Cc2ccc(O)cc2)C(=O)N[C@@H](CC(N)=O)C(=O)NCC(=O)N[C@@H](CC(N)=O)C(=O)N[C@@H](CO)C(=O)N[C@@H](CC(N)=O)C(=O)N1`, the MIC was greater than 800 µg/mL in experiment [2], greater than 800 µg/mL in experiment [3] and 400 µg/mL (≈ 392 µM) in experiment [1].
`CCCCCCCCCCC[C@H](O)[C@H](O)[C@H](O)C[C@H]1CC(=O)N[C@@H](CO)C(=O)N[C@H]([C@H](O)c2ccc(O)cc2)C(=O)N[C@H](CC(N)=O)C(=O)NCC(=O)N[C@@H](CC(N)=O)C(=O)N[C@@H](CO)C(=O)N[C@@H]([C@H](O)C(N)=O)C(=O)N1`: the MIC in experiment [1] was found to be 1.6 µg/mL (≈ 1.46 µM).
On to `CCCCCCCCCCCCNC(=O)[C@H]1CC(=O)N[C@@H](CO)C(=O)N[C@@H](Cc2ccc(O)cc2)C(=O)N[C@@H](CC(N)=O)C(=O)NCC(=O)N[C@@H](CC(N)=O)C(=O)N[C@@H](CO)C(=O)N[C@@H](CC(N)=O)C(=O)N1`, for which the values for the MIC in experiment [2], in experiment [3] and in experiment [1] were greater than 800 µg/mL, greater than 800 µg/mL and 200 µg/mL (≈ 196 µM), respectively.
Take `CCCCCCCCCCCCNC(=O)[C@H]1CC(=O)N[C@H](CO)C(=O)N[C@H](Cc2ccc(O)cc2)C(=O)N[C@H](CC(N)=O)C(=O)NCC(=O)N[C@@H](CC(N)=O)C(=O)N[C@@H](CO)C(=O)N[C@@H](CC(N)=O)C(=O)N1`: the values for the MIC in experiment [2], in experiment [3] and in experiment [1] were greater than 800 µg/mL, 800 µg/mL (≈ 785 µM) and 400 µg/mL (≈ 392 µM), respectively.
In the case of `CCCCCCCCCCCCNC(=O)[C@@H]1CC(=O)N[C@H](CO)C(=O)N[C@H](Cc2ccc(O)cc2)C(=O)N[C@H](CC(N)=O)C(=O)NCC(=O)N[C@@H](CC(N)=O)C(=O)N[C@@H](CO)C(=O)N[C@@H](CC(N)=O)C(=O)N1`, the MIC worked out at 800 µg/mL (≈ 785 µM) in experiment [2], 50 µg/mL (≈ 49.1 µM) in experiment [3] and 25 µg/mL (≈ 24.5 µM) in experiment [1].
For `NC(=O)C[C@@H]1NC(=O)CNC(=O)[C@@H](CC(N)=O)NC(=O)[C@@H](Cc2ccc(O)cc2)NC(=O)[C@@H](CO)NC(=O)CCNC(=O)[C@H](CC(N)=O)NC(=O)[C@H](CO)NC1=O`, in that order: greater than 800 µg/mL, 800 µg/mL (≈ 990 µM) and 800 µg/mL (≈ 990 µM).
Turning to `CCCCCCCCCCCCNC(=O)[C@@H]1CC(=O)N[C@@H](CO)C(=O)N[C@@H](Cc2ccc(O)cc2)C(=O)N[C@H](CC(N)=O)C(=O)NCC(=O)N[C@@H](CC(N)=O)C(=O)N[C@@H](CO)C(=O)N[C@@H](CC(N)=O)C(=O)N1`, the MIC in experiment [2] is 800 µg/mL (≈ 785 µM); in experiment [3] it was 400 µg/mL (≈ 392 µM); in experiment [1] it was greater than 800 µg/mL.
